In ChEMBL document CHEMBL1133924, “Inhibitors of bacterial enoyl acyl carrier protein reductase (FabI): 2,9-disubstituted 1,2,3,4-tetrahydropyrido[3,4-b]indoles as potential antibacterial agents” (Bioorg Med Chem Lett, 2001):
pIC50: −log10 of the molar value. Converted amounts (≈) assume the structure as drawn.

What was measured:
[1] = molecular target: T1, Enoyl-[acyl-carrier-protein] reductase [NADH] FabI (Escherichia coli K-12, UniProt P0AEK4); experiment: Antibacterial activity against Escherichia coli FabI
T1 sequence (P0AEK4 whole entry): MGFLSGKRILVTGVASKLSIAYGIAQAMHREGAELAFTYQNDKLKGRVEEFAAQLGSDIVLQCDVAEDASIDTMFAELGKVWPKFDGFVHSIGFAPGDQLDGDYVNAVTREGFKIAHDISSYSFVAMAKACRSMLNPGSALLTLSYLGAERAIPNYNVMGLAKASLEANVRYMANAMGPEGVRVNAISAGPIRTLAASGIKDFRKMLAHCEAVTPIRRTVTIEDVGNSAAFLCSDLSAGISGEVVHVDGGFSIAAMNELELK

[2] = molecular target: T2, Enoyl-[acyl-carrier-protein] reductase [NADPH] FabI (Staphylococcus aureus, UniProt Q6GI75); experiment: Antibacterial activity against Staphylococcus aureus FabI
T2 sequence (Q6GI75 whole entry): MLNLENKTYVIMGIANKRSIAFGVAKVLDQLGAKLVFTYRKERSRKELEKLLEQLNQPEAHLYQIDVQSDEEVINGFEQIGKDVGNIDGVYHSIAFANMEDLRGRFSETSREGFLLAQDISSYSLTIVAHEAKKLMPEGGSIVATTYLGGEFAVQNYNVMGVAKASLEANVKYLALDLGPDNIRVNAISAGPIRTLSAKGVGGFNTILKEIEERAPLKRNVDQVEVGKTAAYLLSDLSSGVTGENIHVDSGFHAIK

Escherichia coli = experiment: In vitro antibacterial activity against Escherichia coli FabI
Moraxella catarrhalis = experiment: In vitro antibacterial activity against Moraxella catarrhalis 1502 FabI
How it was run: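 Broth microdilution MIC in cation-adjusted Mueller–Hinton broth. Compounds were dissolved in DMSO, diluted 1:10 in water, then serially diluted. Each well received about 1×10⁶ cfu/mL inoculum. Plates were incubated at 35 °C in ambient air for 18–24 h.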

Staphylococcus aureus = experiment: In vitro antibacterial activity against Staphylococcus aureus FabI
[3] = molecular target: T1, Enoyl-[acyl-carrier-protein] reductase [NADH] FabI; experiment: Antibacterial activity against Escherichia coli Enoyl-[acyl-carrier-protein] reductase was determined

SMILES | pIC50 [1] | pIC50 [2] | MIC (Escherichia coli) [µg/mL] | MIC (Moraxella catarrhalis) [µg/mL] | MIC (Staphylococcus aureus) [µg/mL] | pIC50 [3]
O=C(c1cccc(O)c1)N1CCc2c(n(Cc3ccc(O)cc3)c3ccccc23)C1 | < 4.30 | 5.47 |  |  |  | 
O=C(c1ccc(Cl)cc1O)N1CCc2c(n(Cc3ccc(O)cc3)c3ccccc23)C1 | 5.21 | 6.80 | > 64 | 2 (≈ 4.62 µM) | 1 (≈ 2.31 µM) | 
COC(=O)c1ccc(C(=O)N2CCc3c(n(Cc4ccc(O)cc4)c4ccccc34)C2)cc1 | < 4.30 | 5.70 |  |  |  | 
CCCCc1ccc(C(=O)N2CCc3c(n(Cc4ccc(O)cc4)c4ccccc34)C2)cc1 | < 4.30 | 6.29 |  |  |  | 
O=C(c1ccccc1)N1CCc2c(n(Cc3ccc(O)cc3)c3ccccc23)C1 | 5.57 | 6.31 |  |  |  | 
O=C(c1ccc(Cl)cc1)N1CCc2c(n(Cc3ccc(O)cc3)c3ccccc23)C1 | 4.77 | 6.74 | > 64 | > 64 | 4 (≈ 9.59 µM) | 
Cc1cc(C(=O)N2CCc3c(n(Cc4ccc(O)cc4)c4ccccc34)C2)ccc1O | 5.36 | 6.74 | > 64 | 8 (≈ 19.4 µM) | 1 (≈ 2.42 µM) | 
Nc1ccc(Cn2c3c(c4ccccc42)CCN(C(=O)c2ccc(O)cc2)C3)cc1 | 4.67 | 6.17 |  |  |  | 
COc1ccc(C(=O)N2CCc3c(n(Cc4ccc(O)cc4)c4ccccc34)C2)cc1 | 4.45 | 6.43 |  |  |  | 
O=C(c1ccccc1O)N1CCc2c(n(Cc3ccc(O)cc3)c3ccccc23)C1 | 5.37 | 6.14 | > 64 | 8 (≈ 20.1 µM) | 4 (≈ 10 µM) | 
CNc1ccc(C(=O)N2CCc3c(n(Cc4ccc(O)cc4)c4ccccc34)C2)cc1 | 4.41 | 5.68 |  |  |  | 
O=C(c1ccc(O)cc1)N1CCc2c(n(Cc3cccc(O)c3)c3ccccc23)C1 |  |  |  |  |  | 5.06
Oc1cc(Cl)ccc1Oc1ccc(Cl)cc1Cl |  |  | 4 (≈ 13.8 µM) | 0.06 (≈ 0.207 µM) | 0.03 (≈ 0.104 µM) | 
Nc1ccc(C(=O)N2CCc3c(n(Cc4ccc(O)cc4)c4ccccc34)C2)cc1 | 5.40 | 6.00 |  |  |  | 
CS(=O)(=O)c1ccc(Cn2c3c(c4ccccc42)CCN(C(=O)c2ccc(O)cc2)C3)cc1 | 5.35 | 6.48 |  |  |  | 
O=C(c1ccc(O)cc1)N1CCc2c(n(Cc3ccc(O)cc3)c3ccccc23)C1 | 5.38 | 6.96 | > 64 | 8 (≈ 20.1 µM) | 0.5 (≈ 1.25 µM) | 
COC(=O)Cn1c2c(c3ccccc31)CCN(C(=O)c1ccc(O)cc1)C2 |  |  |  |  |  | 4.46

SMILES | pIC50 [1] | pIC50 [2] | MIC (Escherichia coli) [µg/mL] | MIC (Moraxella catarrhalis) [µg/mL] | MIC (Staphylococcus aureus) [µg/mL] | pIC50 [3]
Cc1cc(O)c(C)c(O)c1C(=O)N1CCc2c(n(Cc3ccc(O)cc3)c3ccccc23)C1 | < 4.30 | < 4.30 |  |  |  | 
O=C(c1ccc(Cl)cc1Cl)N1CCc2c(n(Cc3ccc(O)cc3)c3ccccc23)C1 | 4.45 | 5.74 |  |  |  | 
Cc1ccc(C(=O)N2CCc3c(n(Cc4ccc(O)cc4)c4ccccc34)C2)cc1 | 5.28 | 6.62 | > 64 | > 64 | 0.5 (≈ 1.26 µM) | 
CN(Cc1cc2ccccc2n1Cc1ccc(O)cc1)C(=O)c1ccc(O)cc1 |  | 6.00 |  |  |  | 
Cc1ccc(C(=O)N2CCc3c(n(Cc4ccc(O)cc4)c4ccccc34)C2)c(O)c1 | 5.09 | 6.92 | > 64 | 4 (≈ 9.7 µM) | 1 (≈ 2.42 µM) | 
O=C(c1ccc(O)cc1)N1CCc2c(n(Cc3ccccc3)c3ccccc23)C1 |  |  |  |  |  | 4.57
O=C(O)c1ccc(Cn2c3c(c4ccccc42)CCN(C(=O)c2ccc(O)cc2)C3)cc1 | < 4.30 | 5.06 |  |  |  | 
O=C(c1cc(Cl)cc(Cl)c1O)N1CCc2c(n(Cc3ccc(O)cc3)c3ccccc23)C1 | 5.00 | 5.74 |  |  |  | 
O=C(c1ccc(O)c(Cl)c1)N1CCc2c(n(Cc3ccc(O)cc3)c3ccccc23)C1 | 5.47 | 6.80 | > 64 | 4 (≈ 9.24 µM) | 1 (≈ 2.31 µM) | 
O=C(c1ccc(O)cc1)N1CCc2c([nH]c3ccccc23)C1c1ccc(O)cc1 (configuration not stated) |  | 4.55 |  |  |  | 
O=C(c1ccc(O)cc1)N1CCc2c(n(Cc3ccc(F)cc3)c3ccccc23)C1 | 5.38 | 6.60 |  |  |  | 
O=C(c1ccc(O)cc1)N1CCc2c(c3ccccc3n2Cc2ccc(O)cc2)C1 |  | 4.49 |  |  |  | 
Cn1c2c(c3ccccc31)CCN(C(=O)c1ccc(O)cc1)C2 |  |  |  |  |  | 4.96
O=C(c1ccc(O)cc1)N1CCc2c([nH]c3ccccc23)C1 |  |  |  |  |  | 4.74
COC(=O)CCCCn1c2c(c3ccccc31)CCN(C(=O)c1ccc(O)cc1)C2 |  |  |  |  |  | 4.57
Cc1cc(C(=O)N2CCc3c(n(Cc4ccc(O)cc4)c4ccccc34)C2)cc(C)c1O | 4.64 | 5.54 |  |  |  | 
